Results from different studies.
Compare with care: the assays were run in different laboratories. pEC50: −log10 of the molar value.

C/C(=N\C(=N)/N=C(\C)c1c(O)c2ccccc2oc1=O)c1c(O)c2ccccc2oc1=O — MIC (Penicillium verrucosum; microbial growth, broth dilution; 48 h): 125 µg/mL
CC[C@H]1OC(=O)[C@H](C)[C@@H](O[C@H]2C[C@@](C)(OC)[C@@H](O)[C@H](C)O2)[C@H](C)[C@@H](O[C@@H]2O[C@H](C)C[C@H](N(C)C)[C@H]2O)[C@](C)(O)C[C@@H](C)/C(=N\OCOCCOC)[C@H](C)[C@@H](O)[C@]1(C)O — MIC90 (Enterococcus faecium; microbial growth; clinical isolate): > 128 µg/mL
CC(=O)N1CCN(c2ccc(OCC3COC(Cn4ccnc4)(c4ccc(Cl)cc4Cl)O3)cc2)CC1 (stereo not shown) — MIC (Candida albicans; microbial growth, broth dilution; SP3876; 48 h): 8 µM
O=c1[nH]c(CCl)nc2scc(-c3ccc(F)cc3)c12 — pEC50 (Trypanosoma brucei; parasite growth, ATP luminescence; 24 h): 5.89
CN1CCN(c2cccc(-c3ccc4ncnc(Nc5ncco5)c4c3)c2)CC1 — GI50 (Trypanosoma brucei; parasite growth, SYBR Green; 48 h): 1700 nM
C[C@@H]1[C@H](O)[C@@H](C)/C=C/C=C/C=C/C=C/C=C/C=C/C=C/[C@H](O[C@@H]2O[C@H](C)[C@@H](O)[C@H](N)[C@@H]2O)C[C@@H]2O[C@](O)(C[C@@H](O)C[C@@H](O)[C@H](O)CC[C@@H](O)C[C@@H](O)CC(=O)O[C@H]1C)C[C@H](O)[C@H]2C(=O)O — MIC (Candida albicans; microbial growth, broth dilution; CGMCC2; 48 h): < 0.25 µM
COc1c(N2C[C@@H]3CCCN[C@@H]3C2)c(F)cc2c(=O)c(C(=O)O)cn(C3CC3)c12 — MIC90 (Enterococcus faecium; microbial growth; clinical isolate): 64 µg/mL
Cc1c2c(nn1C)CSCc1cc(n(C)n1)CSc1cc(c3ccccc3c1)OCCCc1c(C(=O)O)n(C)c3c-2c(Cl)ccc13 — MIC90 (Enterococcus faecium; microbial growth, broth dilution; clinical isolate): 25 µM
C/C(=N\CCNCC/N=C(\C)c1c(O)c2ccccc2oc1=O)c1c(O)c2ccccc2oc1=O — MIC (Penicillium verrucosum; microbial growth, broth dilution; 48 h): 125 µg/mL
c1cc(-c2ccc3ncnc(Nc4ncco4)c3c2)nc(N2CCOCC2)n1 — GI50 (Trypanosoma brucei; parasite growth, SYBR Green; 48 h): 230 nM
O=c1[nH]c(CCl)nc2scc(-c3ccc(C(F)(F)F)cc3)c12 — pEC50 (Trypanosoma brucei; parasite growth, ATP luminescence; 48 h): 5.60
c1cc(-c2ccc3ncnc(Nc4ncco4)c3c2)nc(N2CCOCC2)c1 — GI50 (Trypanosoma brucei; parasite growth, SYBR Green; GAMBIENSE): 2400 nM
CCOC(=O)c1cnc2c([N+](=O)[O-])cc(C(F)(F)F)cc2c1NCCCn1ccnc1 — pEC50 (Trypanosoma brucei; parasite growth, resazurin; 72 h): 5.10
Clc1cccc(Nc2ncnc3ccc(-c4cccc(N5CCOCC5)c4)cc23)c1 — GI50 (Trypanosoma brucei; parasite growth, SYBR Green; 48 h): 380 nM
O=c1[nH]c(CCl)nc2scc(-c3cccc(F)c3)c12 — pEC50 (Trypanosoma brucei; parasite growth, ATP luminescence; 24 h): 5.89
FC(F)(F)c1cc(Nc2ncnc3ccc(-c4cccc(N5CCOCC5)c4)cc23)ccc1Cl — GI50 (Trypanosoma brucei; parasite growth, SYBR Green; 48 h): 50 nM
OC(Cn1cncn1)(Cn1cncn1)c1ccc(F)cc1F — MIC (Candida albicans; microbial growth, broth dilution; SP3876; 48 h): 16 µM
C/C(=N\C1CCCCC1/N=C(\C)c1c(O)c2ccccc2oc1=O)c1c(O)c2ccccc2oc1=O (stereo not shown) — MIC (Penicillium verrucosum; microbial growth, broth dilution; 48 h): 62.5 µg/mL
O=[N+]([O-])c1ccc(Nc2ncnc3ccc(-c4cccc(N5CCOCC5)c4)cc23)cc1C(F)(F)F — GI50 (Trypanosoma brucei; parasite growth, SYBR Green; 48 h): 8.4 nM
